# Laboratory results from ChEMBL document CHEMBL4689842, “EUbOPEN Chemogenomics Library wave 1” (2021).
# Tested on: Fibroblast
# Experiment: Multiplex assay against human fibroblast
# Assay type: toxicity, cell-based
# Summary of the method: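 Phenotypes for tubulin, mitochondrial mass and membrane permeability are expressed as per cents of healthy-nucleus cells. Cells were stained live at seeding with Hoechst33342, BioTracker Green Microtubule Cytoskeleton Dye, MitoTracker Red and Annexin V Alexa Fluor 680, then imaged after compound addition on a CQ1 microscope at 37°C and 5% CO2. Machine-learning gating in CellPathfinder separated Hoechst high-intensity objects from normal cells, divided normal cells by nuclear state (healthy, pyknosed, fragmented) and divided pyknosed cells into mitotic or apoptotic.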
# [1] = 12 h, 1 µM, compound concentration 1 uM, replicate 1
# [2] = 12 h, 1 µM, compound concentration 1 uM, replicate 2
# [3] = 12 h, 10 µM, compound concentration 10 uM, replicate 1
# [4] = 12 h, 10 µM, compound concentration 10 uM, replicate 2
# [5] = 24 h, 1 µM, compound concentration 1 uM, replicate 1
# [6] = 24 h, 1 µM, compound concentration 1 uM, replicate 2
# [7] = 24 h, 10 µM, compound concentration 10 uM, replicate 1
# [8] = 24 h, 10 µM, compound concentration 10 uM, replicate 2
# [9] = 48 h, 1 µM, compound concentration 1 uM, replicate 1
# [10] = 48 h, 1 µM, compound concentration 1 uM, replicate 2
# [11] = 48 h, 10 µM, compound concentration 10 uM, replicate 1
# [12] = 48 h, 10 µM, compound concentration 10 uM, replicate 2
smiles,measurement,setting,value
CCCn1c(=O)c2[nH]c(-c3cnn(Cc4cccc(C(F)(F)F)c4)c3)nc2n(CC)c1=O [GS 6201],Population Apoptotic (%),[1],51%
same,Population Fragmented Nuclei (%),[1],26%
same,Population Healthy Nuclei (%),[1],32%
same,Population Hoechst High Intensity Objects (%),[1],11%
same,Population Membrane Permeable-Phenotype (%),[1],33%
same,Population Mitochondria Different-Phenotype (%),[1],14%
same,Population Mitotic Cells (%),[1],48%
same,Population Normal (%),[1],88%
same,Population Pyknosed Nuclei (%),[1],41%
same,Population Tubulin-Different-Phenotype (%),[1],59%
same,Total Cell Count,[1],95
same,Population Apoptotic (%),[2],42%
same,Population Fragmented Nuclei (%),[2],4%
same,Population Healthy Nuclei (%),[2],88%
same,Population Hoechst High Intensity Objects (%),[2],2%
same,Population Membrane Permeable-Phenotype (%),[2],8%
same,Population Mitochondria Different-Phenotype (%),[2],9%
same,Population Mitotic Cells (%),[2],57%
same,Population Normal (%),[2],97%
same,Population Pyknosed Nuclei (%),[2],7%
same,Population Tubulin-Different-Phenotype (%),[2],28%
same,Total Cell Count,[2],75
same,Population Apoptotic (%),[3],76%
same,Population Fragmented Nuclei (%),[3],48%
same,Population Healthy Nuclei (%),[3],18%
same,Population Hoechst High Intensity Objects (%),[3],31%
same,Population Membrane Permeable-Phenotype (%),[3],25%
same,Population Mitochondria Different-Phenotype (%),[3],17%
same,Population Mitotic Cells (%),[3],24%
same,Population Normal (%),[3],68%
same,Population Pyknosed Nuclei (%),[3],33%
same,Population Tubulin-Different-Phenotype (%),[3],46%
same,Total Cell Count,[3],221
same,Population Apoptotic (%),[4],50%
same,Population Fragmented Nuclei (%),[4],17%
same,Population Healthy Nuclei (%),[4],77%
same,Population Hoechst High Intensity Objects (%),[4],5%
same,Population Membrane Permeable-Phenotype (%),[4],3%
same,Population Mitochondria Different-Phenotype (%),[4],20%
same,Population Mitotic Cells (%),[4],50%
same,Population Normal (%),[4],94%
same,Population Pyknosed Nuclei (%),[4],4%
same,Population Tubulin-Different-Phenotype (%),[4],10%
same,Total Cell Count,[4],98
same,Population Apoptotic (%),[5],70%
same,Population Fragmented Nuclei (%),[5],21%
same,Population Healthy Nuclei (%),[5],42%
same,Population Hoechst High Intensity Objects (%),[5],20%
same,Population Membrane Permeable-Phenotype (%),[5],32%
same,Population Mitochondria Different-Phenotype (%),[5],10%
same,Population Mitotic Cells (%),[5],29%
same,Population Normal (%),[5],79%
same,Population Pyknosed Nuclei (%),[5],36%
same,Population Tubulin-Different-Phenotype (%),[5],82%
same,Total Cell Count,[5],83
same,Population Apoptotic (%),[6],50%
same,Population Fragmented Nuclei (%),[6],5%
same,Population Healthy Nuclei (%),[6],90%
same,Population Hoechst High Intensity Objects (%),[6],4%
same,Population Membrane Permeable-Phenotype (%),[6],2%
same,Population Mitotic Cells (%),[6],50%
same,Population Normal (%),[6],95%
same,Population Pyknosed Nuclei (%),[6],4%
same,Population Tubulin-Different-Phenotype (%),[6],30%
same,Total Cell Count,[6],81
same,Population Apoptotic (%),[7],87%
same,Population Fragmented Nuclei (%),[7],51%
same,Population Healthy Nuclei (%),[7],24%
same,Population Hoechst High Intensity Objects (%),[7],26%
same,Population Membrane Permeable-Phenotype (%),[7],29%
same,Population Mitochondria Different-Phenotype (%),[7],12%
same,Population Mitotic Cells (%),[7],12%
same,Population Normal (%),[7],73%
same,Population Pyknosed Nuclei (%),[7],23%
same,Population Tubulin-Different-Phenotype (%),[7],56%
same,Total Cell Count,[7],224
same,Population Apoptotic (%),[8],50%
same,Population Fragmented Nuclei (%),[8],17%
same,Population Healthy Nuclei (%),[8],72%
same,Population Hoechst High Intensity Objects (%),[8],3%
same,Population Membrane Permeable-Phenotype (%),[8],5%
same,Population Mitochondria Different-Phenotype (%),[8],11%
same,Population Mitotic Cells (%),[8],50%
same,Population Normal (%),[8],96%
same,Population Pyknosed Nuclei (%),[8],10%
same,Population Tubulin-Different-Phenotype (%),[8],9%
same,Total Cell Count,[8],139
same,Population Apoptotic (%),[9],69%
same,Population Fragmented Nuclei (%),[9],38%
same,Population Healthy Nuclei (%),[9],41%
same,Population Hoechst High Intensity Objects (%),[9],20%
same,Population Membrane Permeable-Phenotype (%),[9],25%
same,Population Mitochondria Different-Phenotype (%),[9],17%
same,Population Mitotic Cells (%),[9],30%
same,Population Normal (%),[9],79%
same,Population Pyknosed Nuclei (%),[9],19%
same,Population Tubulin-Different-Phenotype (%),[9],67%
same,Total Cell Count,[9],84
same,Population Apoptotic (%),[10],100%
same,Population Fragmented Nuclei (%),[10],20%
same,Population Healthy Nuclei (%),[10],76%
same,Population Hoechst High Intensity Objects (%),[10],11%
same,Population Membrane Permeable-Phenotype (%),[10],13%
same,Population Mitochondria Different-Phenotype (%),[10],5%
same,Population Mitotic Cells (%),[10],0%
same,Population Normal (%),[10],89%
same,Population Pyknosed Nuclei (%),[10],3%
same,Population Tubulin-Different-Phenotype (%),[10],35%
same,Total Cell Count,[10],100
same,Population Apoptotic (%),[11],84%
same,Population Fragmented Nuclei (%),[11],61%
same,Population Healthy Nuclei (%),[11],26%
same,Population Hoechst High Intensity Objects (%),[11],31%
same,Population Membrane Permeable-Phenotype (%),[11],41%
same,Population Mitochondria Different-Phenotype (%),[11],4%
same,Population Mitotic Cells (%),[11],15%
same,Population Normal (%),[11],68%
same,Population Pyknosed Nuclei (%),[11],11%
same,Population Tubulin-Different-Phenotype (%),[11],48%
same,Total Cell Count,[11],234
same,Population Apoptotic (%),[12],0%
same,Population Fragmented Nuclei (%),[12],28%
same,Population Healthy Nuclei (%),[12],67%
same,Population Hoechst High Intensity Objects (%),[12],11%
same,Population Membrane Permeable-Phenotype (%),[12],12%
same,Population Mitochondria Different-Phenotype (%),[12],1%
same,Population Mitotic Cells (%),[12],100%
same,Population Normal (%),[12],88%
same,Population Pyknosed Nuclei (%),[12],4%
same,Population Tubulin-Different-Phenotype (%),[12],63%
same,Total Cell Count,[12],109
